Source: ChEMBL document CHEMBL1221310, “Discovery of potent HIV integrase inhibitors active against raltegravir resistant viruses” (Bioorg Med Chem Lett, 2010)

Assays:
[1] = tested on: Human immunodeficiency virus; test: Antiviral activity against raltegravir-resistant HIV expressing integrase N155H/E92Q mutant infected in HEK293T cells after 48 hrs by luciferase reporter gene assay; format: functional, organism-based, HEK-293T
Procedure, shortened: (§1)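 VSV-G-pseudotyped, env-deleted HIV-1 carrying luciferase in nef, made by cotransfecting 293T cells; integrase resistance mutations introduced by site-directed mutagenesis. 293T cells seeded 16 h before compound, preincubated with compound 4 h at 37 °C, then infected with virus giving about 10,000 luciferase light units without compound. Luciferase read 48 h post-infection.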

[2] = Inhibition of HIV integrase after 2 hrs by combined strand transfer assay; set-up: species or system Human immunodeficiency virus
Procedure, shortened: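 Integrase (400 ng) was incubated 2 h at 37 °C with 30 nM pre-processed U5 LTR duplex substrate, one strand DIG-tagged and the other biotin-tagged. 3′-processing/strand-transfer products were captured on streptavidin plates and detected with anti-DIG-alkaline phosphatase and p-nitrophenyl phosphate.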

[3] = tested on: Human immunodeficiency virus; test: Antiviral activity against raltegravir-resistant HIV expressing integrase Q148H/G140S mutant infected in HEK293T cells after 48 hrs by luciferase reporter gene assay; format: functional, organism-based; settings: Human immunodeficiency virus 1, HEK-293T; procedure, shortened: as §1
[4] = tested on: Human immunodeficiency virus; test: Antiviral activity against wild type HIV assessed as inhibition of p24 antigen production after 48 hrs by cell based luciferase reporter gene assay; format: functional, organism-based; settings: Human immunodeficiency virus 1, 48 h
[5] = tested on: Human immunodeficiency virus; test: Antiviral activity against wild type HIV assessed as inhibition of p24 antigen production after 48 hrs by cell based luciferase reporter gene assay in presence of 10% normal human serum; format: functional, organism-based; settings: Human immunodeficiency virus 1, 48 h
[6] = tested on: Human immunodeficiency virus; test: Antiviral activity against wild type HIV assessed as inhibition of p24 antigen production after 48 hrs by cell based luciferase reporter gene assay in presence of 50% normal human serum; format: functional, organism-based; settings: Human immunodeficiency virus 1, 48 h
[7] = tested on: Human immunodeficiency virus; test: Antiviral activity against raltegravir-resistant HIV expressing integrase Q148H/G140S mutant infected in HEK293T cells after 48 hrs by luciferase reporter gene assay in presence of 10% FBS; format: functional, organism-based; settings: Human immunodeficiency virus 1, HEK-293T; procedure, shortened: as §1
[8] = Half life in microsomes; format: ADME, Microsome
[9] = tested on: Human immunodeficiency virus; test: Antiviral activity against raltegravir-resistant HIV expressing integrase N155H/E92Q mutant infected in HEK293T cells after 48 hrs by luciferase reporter gene assay in presence of 10% FBS; format: functional, organism-based; settings: Human immunodeficiency virus 1, HEK-293T; procedure, shortened: as §1
[10] = Human immunodeficiency virus 1, HEK-293T, 48 h, read-out: EC50

CC(O)c1cc(N2CCOCC2)cn2c(=O)c(O)c(-c3ncc(Cc4ccc(F)cc4)s3)nc12 (stereo not drawn)
EC50 ([1]; hek-293t): Not Active | IC50 [2]: Not Active | EC50 [3]: 0.8 µM | EC50 [4]: 0.0105 µM

CN1CCN(c2cc(N3CCCOC3=O)c3nc(-c4ncc(Cc5ccc(F)cc5)s4)c(O)c(=O)n3c2)CC1
EC50 [5]: 0.0035 µM | EC50 [6]: 0.0066 µM | EC50 [7]: 0.0295 µM | half-life [8]: 67.8 min | EC50 [9]: 0.0049 µM

O=C1CCCN1c1cc(N2CCOCC2)cn2c(=O)c(O)c(-c3ncc(Cc4ccc(F)cc4)s3)nc12
EC50 ([1]; hek-293t): Not Active | IC50 [2]: Not Active | EC50 [3]: 0.335 µM | EC50 [4]: 0.021 µM

O=c1c(O)c(-c2ncc(Cc3ccc(F)cc3)s2)nc2c(Br)cc(N3CCOCC3)cn12
EC50 [1, 10]: 0.019 µM | IC50 ([2]; read-out: IC50): 0.042 µM | EC50 [3]: 2.5 µM | EC50 [4]: 0.014 µM

COc1cc(N2CCOCC2)cn2c(=O)c(O)c(-c3ncc(Cc4ccc(F)cc4)s3)nc12
EC50 ([1]; hek-293t): Not Active | IC50 [2]: Not Active | EC50 [3]: 5.9 µM | EC50 [4]: 0.1 µM

CC(=O)c1cc(N2CCOCC2)cn2c(=O)c(O)c(-c3ncc(Cc4ccc(F)cc4)s3)nc12
EC50 ([1]; hek-293t): Not Active | IC50 ([2]; read-out: IC50): 0.015 µM | EC50 [3]: 0.885 µM | EC50 [4]: 0.0095 µM

O=c1c(O)c(-c2ncc(Cc3ccc(F)cc3)s2)nc2c(N3CCCS3(=O)=O)cc(N3CCOCC3)cn12
EC50 [1, 10]: 0.0495 µM | IC50 ([2]; read-out: IC50): 0.048 µM | EC50 [3]: 0.28 µM | EC50 [4]: 0.0064 µM

CC(c1cc(N2CCOCC2)cn2c(=O)c(O)c(-c3ncc(Cc4ccc(F)cc4)s3)nc12)N1CCCCC1 (stereo not drawn)
EC50 ([1]; hek-293t): Not Active | IC50 [2]: Not Active | EC50 [3]: 5.5 µM | EC50 [4]: 0.11 µM

CN1CCN(c2cc(N3CCOCC3)cn3c(=O)c(O)c(-c4ncc(Cc5ccc(F)cc5)s4)nc23)S1(=O)=O
EC50 [1, 10]: 0.0185 µM | IC50 ([2]; read-out: IC50): 0.038 µM | EC50 [3]: 0.112 µM | EC50 [4]: 0.0085 µM

O=C(c1cc(N2CCOCC2)cn2c(=O)c(O)c(-c3ncc(Cc4ccc(F)cc4)s3)nc12)N1CCCC1
EC50 [1, 10]: 0.2 µM | IC50 ([2]; read-out: IC50): 0.07 µM | EC50 [3]: 1.18 µM | EC50 [4]: 0.081 µM

O=c1c(O)c(-c2ncc(Cc3ccc(F)cc3)s2)nc2ccc(N3CCOCC3)cn12
EC50 [1, 10]: 0.0745 µM | IC50 ([2]; read-out: IC50): 0.02 µM | EC50 [3]: 3 µM | EC50 [4]: 0.032 µM

CC(C)N1CCN(c2cc(N3CCN(C)C3=O)c3nc(-c4ncc(Cc5ccc(F)cc5)s4)c(O)c(=O)n3c2)CC1
EC50 [1, 10]: 0.0089 µM | IC50 ([2]; read-out: IC50): 0.019 µM | EC50 [3]: 0.021 µM | EC50 [4]: 0.0068 µM

CN1CCN(c2cc(N3CCOCC3)cn3c(=O)c(O)c(-c4ncc(Cc5ccc(F)cc5)s4)nc23)C1=O
EC50 [1, 10]: 0.01 µM | IC50 ([2]; read-out: IC50): 0.047 µM | EC50 [3]: 0.071 µM | EC50 [4]: 0.024 µM

CC(C)N1CCN(c2cc(N3CCOCC3)cn3c(=O)c(O)c(-c4ncc(Cc5ccc(F)cc5)s4)nc23)C1=O
EC50 [1, 10]: 0.0097 µM | IC50 ([2]; read-out: IC50): 0.019 µM | EC50 [3]: 0.018 µM | EC50 [4]: 0.0075 µM

CN1CCCN(c2cc(N3CCOCC3)cn3c(=O)c(O)c(-c4ncc(Cc5ccc(F)cc5)s4)nc23)C1=O
EC50 [1, 10]: 0.0215 µM | IC50 [2]: Not Active | EC50 [3]: 0.034 µM | EC50 [4]: 0.0115 µM

CC(NC1CC1)c1cc(N2CCN(C)C2=O)c2nc(-c3ncc(Cc4ccc(F)cc4)s3)c(O)c(=O)n2c1 (stereo not drawn)
EC50 ([1]; hek-293t): Not Active | IC50 [2]: Not Active | EC50 [3]: 0.268 µM | EC50 [4]: 0.0115 µM

CN1CCN(c2cc(N(C)C)cn3c(=O)c(O)c(-c4ncc(Cc5ccc(F)cc5)s4)nc23)C1=O
EC50 [1, 10]: 0.0325 µM | IC50 ([2]; read-out: IC50): 0.09 µM | EC50 [3]: 0.0925 µM | EC50 [4]: 0.0195 µM

CC(C)N(C)C(=O)Nc1cc(N2CCOCC2)cn2c(=O)c(O)c(-c3ncc(Cc4ccc(F)cc4)s3)nc12
EC50 ([1]; hek-293t): Not Active | IC50 [2]: Not Active | EC50 [3]: > 10 µM | EC50 [4]: 0.022 µM

CC(C)N(C)C(=O)N(C)c1cc(N2CCOCC2)cn2c(=O)c(O)c(-c3ncc(Cc4ccc(F)cc4)s3)nc12
EC50 ([1]; hek-293t): Not Active | IC50 [2]: Not Active | EC50 [3]: 0.12 µM | EC50 [4]: 0.0165 µM

CN1CCN(c2cc(CN3CCOCC3)cn3c(=O)c(O)c(-c4ncc(Cc5ccc(F)cc5)s4)nc23)C1=O
EC50 [1, 10]: 0.0145 µM | IC50 ([2]; read-out: IC50): 0.025 µM | EC50 [3]: 0.243 µM | EC50 [4]: 0.0035 µM

O=C1OCCCN1c1cc(N2CCOCC2)cn2c(=O)c(O)c(-c3ncc(Cc4ccc(F)cc4)s3)nc12
EC50 [1, 10]: 0.0105 µM | IC50 [2]: Not Active | EC50 [3]: 0.0165 µM | EC50 [4]: 0.0043 µM

CN1CCN(c2cc(N3CCNCC3=O)cn3c(=O)c(O)c(-c4ncc(Cc5ccc(F)cc5)s4)nc23)C1=O
EC50 ([1]; hek-293t): Not Active | IC50 [2]: Not Active | EC50 [3]: 1.1 µM | EC50 [4]: 0.027 µM

O=C1CNCCN1c1cc(N2CCOCC2)cn2c(=O)c(O)c(-c3ncc(Cc4ccc(F)cc4)s3)nc12
EC50 [5]: 0.004 µM | EC50 [6]: 0.0061 µM | EC50 [7]: 0.0345 µM | half-life [8]: 52 min | EC50 [9]: 0.0067 µM

O=C1OCCN1c1cc(N2CCOCC2)cn2c(=O)c(O)c(-c3ncc(Cc4ccc(F)cc4)s3)nc12
EC50 [1, 10]: 0.025 µM | IC50 ([2]; read-out: IC50): 0.026 µM | EC50 [3]: 0.108 µM | EC50 [4]: 0.0071 µM

CC1CN(C)CCN1c1cc(N2CCCOC2=O)c2nc(-c3ncc(Cc4ccc(F)cc4)s3)c(O)c(=O)n2c1 (stereo not drawn)
EC50 [5]: 0.0042 µM | EC50 [6]: 0.0055 µM | EC50 [7]: 0.0405 µM | half-life [8]: 18 min | EC50 [9]: 0.0052 µM
